In ChEMBL document CHEMBL3808358, “Rational Design of Small Peptides for Optimal Inhibition of Cyclooxygenase-2: Development of a Highly Effective Anti-Inflammatory Agent” (J Med Chem, 2016) one finds Ratio IC50, IC50 and Activity data, which are given here for 22 compounds.

Calls of active or inactive are those of the source. The calls are words filed in the database; no cut-off is given here. Residues, ends and D or L forms follow the SMILES beside them. *: point of attachment. Cbz = O=C(OCc1ccccc1)* Some results are limits rather than exact numbers.

Assay [1] can be described thus: Selectivity index, ratio of IC50 for ovine COX1 to IC50 for human recombinant COX2. An outline of the steps: (§1)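 Ovine COX-1 and human recombinant COX-2 with heme are preincubated with inhibitor for 10 min at 37 °C. Arachidonic acid is then added for 2 min at 37 °C. Prostaglandins are quantified by competitive AChE-tracer EIA, read at 420 nm. Four concentrations (10^-5 to 10^-8 M) are tested in triplicate. IC50 is taken from the dose-response curve of the mean % inhibition.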

In assay [2] the target is T1, Prostaglandin G/H synthase 2 (Homo sapiens, UniProt P35354).
T1 sequence (P35354 whole entry): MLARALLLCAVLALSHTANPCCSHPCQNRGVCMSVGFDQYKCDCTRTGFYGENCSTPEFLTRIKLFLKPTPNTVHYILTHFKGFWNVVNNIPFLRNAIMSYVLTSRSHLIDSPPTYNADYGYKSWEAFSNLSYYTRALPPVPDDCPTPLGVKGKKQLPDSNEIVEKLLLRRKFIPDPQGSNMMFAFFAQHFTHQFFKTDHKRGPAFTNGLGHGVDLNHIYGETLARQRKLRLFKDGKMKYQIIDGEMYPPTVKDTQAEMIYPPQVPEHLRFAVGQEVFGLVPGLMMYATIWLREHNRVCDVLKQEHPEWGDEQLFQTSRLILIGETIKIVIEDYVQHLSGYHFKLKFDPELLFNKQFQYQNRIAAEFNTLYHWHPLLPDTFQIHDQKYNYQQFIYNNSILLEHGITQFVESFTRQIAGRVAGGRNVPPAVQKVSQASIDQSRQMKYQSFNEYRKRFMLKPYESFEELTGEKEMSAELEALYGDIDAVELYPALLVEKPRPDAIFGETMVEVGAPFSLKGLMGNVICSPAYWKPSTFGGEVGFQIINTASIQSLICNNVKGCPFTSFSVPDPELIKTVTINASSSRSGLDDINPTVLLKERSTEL
The assay is described as follows: Inhibition of human recombinant COX2 assessed as reduction in PGH2-derived PGF2alpha using arachidonic acid as substrate preincubated for 10 mins followed by substrate addition measured after 2 mins by enzyme immunoassay.

Assay [3] deals with T2, Prostaglandin G/H synthase 1 (Ovis aries, UniProt P05979).
T2 sequence (P05979 whole entry): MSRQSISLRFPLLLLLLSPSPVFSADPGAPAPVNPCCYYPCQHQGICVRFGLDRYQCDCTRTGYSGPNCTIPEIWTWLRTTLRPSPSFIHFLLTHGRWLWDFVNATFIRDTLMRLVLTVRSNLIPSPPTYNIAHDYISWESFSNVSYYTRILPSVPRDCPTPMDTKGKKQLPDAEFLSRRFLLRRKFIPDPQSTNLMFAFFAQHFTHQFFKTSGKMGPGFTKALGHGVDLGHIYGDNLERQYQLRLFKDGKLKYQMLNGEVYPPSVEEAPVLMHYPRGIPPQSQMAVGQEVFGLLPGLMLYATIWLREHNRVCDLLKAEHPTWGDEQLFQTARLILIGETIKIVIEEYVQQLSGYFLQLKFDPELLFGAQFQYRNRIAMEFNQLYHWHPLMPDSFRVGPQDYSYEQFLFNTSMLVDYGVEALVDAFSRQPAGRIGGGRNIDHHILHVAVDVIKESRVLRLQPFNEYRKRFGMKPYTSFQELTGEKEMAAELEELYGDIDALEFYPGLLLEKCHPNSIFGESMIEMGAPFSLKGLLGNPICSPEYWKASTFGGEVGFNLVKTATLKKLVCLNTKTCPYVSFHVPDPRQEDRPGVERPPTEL
The assay can be described thus: Inhibition of ovine COX1 assessed as reduction in PGH2-derived PGF2alpha using arachidonic acid as substrate preincubated for 10 mins followed by substrate addition measured after 2 mins by enzyme immunoassay. An outline of the steps:
as §1

For assay [4], the system named is Mus musculus. The assay can be described thus: Analgesic activity in Swiss albino mouse assessed as reduction in capsaicin-induced paw licking at 5 to 10 mg/kg, ip dosed 30 mins before capsaicin injection measured for 10 mins. Type of assay: functional, organism-based. An outline of the steps:
(§2)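 Swiss albino mice of either sex (25-35 g), kept at 22 ± 2 °C on a 12 h light/dark cycle with free food and water. 5 animals per group. Capsaicin (1.6 μg in 20 μL) is injected into the plantar surface of the hind paw. Pain is scored as the number of paw lickings over 10 min.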

Assay [5] relates to Mus musculus. The assay can be described thus: Analgesic activity in Swiss albino mouse assessed as reduction in capsaicin-induced paw licking at 10 mg/kg, ip dosed 30 mins before capsaicin injection measured for 10 mins. Type of assay: functional, organism-based. Put shortly: as §2
The target in assay [6] is Prostaglandin G/H synthase 1 (Homo sapiens) (UniProt P23219). The assay is described as follows: Inhibition of COX1 in healthy human whole blood assessed as calcium ionophore A23187-stimulated TXB2 level at 1 uM preincubated for 60 mins followed by A23187 addition measured after 30 mins by ELISA. Type of assay: tissue-based. Put shortly:
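Fresh venous blood from a healthy volunteer is collected in EDTA. 1 mL samples receive compound, indomethacin or DMSO vehicle (final 1 μM). After 60 min, A23187 is added (final 50 μM). After 30 min, samples are centrifuged at 4 °C and TxB2 in plasma is measured by ELISA, read at 420 nm. Samples are run in duplicate.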

Assay [7] relates to Mus musculus. The assay is described as follows: Antiinflammatory activity in Swiss albino mouse assessed as reduction in carrageenan-induced paw edema at 10 mg/kg, ip dosed 30 mins before carrageenan injection measured up to 300 mins by vernier calliper method relative to control. Type of assay: functional, organism-based.
Assay [8] concerns Mus musculus. The assay can be described thus: Analgesic activity in Swiss albino mouse assessed as reduction in formalin-induced paw flinches in inflammatory phase at 5 mg/kg, ip dosed 30 mins before formalin injection measured after 15 to 30 mins. Type of assay: functional, organism-based. An outline of the steps: (§3)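 Swiss albino mice of either sex (25-35 g). 20 μL of 2% formalin is injected into the plantar surface of the right hind paw 30 min after treatment. Hind paw flinches are counted for the neurogenic phase (0-5 min) and the inflammatory phase (15-30 min). Results are given as mean ± SEM.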

For assay [9], the system named is Mus musculus. The assay can be described thus: Analgesic activity in Swiss albino mouse assessed as reduction in formalin-induced paw flinches in neurogenic phase at 5 mg/kg, ip dosed 30 mins before formalin injection measured up to 5 mins. Type of assay: functional, organism-based. Put shortly:
as §3

Chain of Prostaglandin G/H synthase 1 (Homo sapiens) (P23219 whole entry): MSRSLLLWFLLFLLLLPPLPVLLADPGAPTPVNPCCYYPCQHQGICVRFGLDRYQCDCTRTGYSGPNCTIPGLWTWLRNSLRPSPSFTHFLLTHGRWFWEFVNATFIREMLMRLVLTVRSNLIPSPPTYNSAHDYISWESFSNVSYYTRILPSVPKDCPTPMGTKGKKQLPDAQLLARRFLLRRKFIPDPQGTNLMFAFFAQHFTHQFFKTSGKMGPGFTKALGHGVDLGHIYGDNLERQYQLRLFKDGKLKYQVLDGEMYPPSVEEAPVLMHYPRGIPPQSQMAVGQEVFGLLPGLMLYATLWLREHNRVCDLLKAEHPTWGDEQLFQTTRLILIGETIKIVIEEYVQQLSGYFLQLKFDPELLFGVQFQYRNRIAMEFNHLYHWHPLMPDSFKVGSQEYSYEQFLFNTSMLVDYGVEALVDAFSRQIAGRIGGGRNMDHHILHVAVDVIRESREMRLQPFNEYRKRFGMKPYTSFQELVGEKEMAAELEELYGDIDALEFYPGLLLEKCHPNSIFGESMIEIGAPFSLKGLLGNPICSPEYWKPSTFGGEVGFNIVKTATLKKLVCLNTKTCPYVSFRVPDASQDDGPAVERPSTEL

On to `CC(C)C[C@H](NC(=O)[C@H](Cc1ccccc1)NC(=O)CNC(=O)CNC(=O)OCc1ccccc1)C(=O)O` (Cbz-GGFL-OH), for which the Ratio IC50 in assay [1] is 6. In addition, the IC50 was 0.5 µM in [2] and 3 µM in assay [3].
In the case of `CC(C)C[C@H](NC(=O)[C@@H](NC(=O)[C@H](C)NC(=O)CNC(=O)OCc1ccccc1)C(C)C)C(=O)O` (Cbz-GAVL-OH), the IC50 was 8 µM in assay [2] and > 10 µM in assay [3].
`COC(=O)[C@@H](NC(=O)[C@H](C)NC(=O)CNC(=O)OCc1ccccc1)C(C)C` (Cbz-Gly-Ala-Val-OMe): in assay [4], the result was Active. Besides, the Ratio IC50 in assay [1] amounted to 80. Further, the half-maximal inhibitory concentration (IC50) in assay [2] is 0.1 µM; in [3], 8 µM.
Regarding `COC(=O)[C@H](C)NC(=O)[C@H](CC(C)C)NC(=O)CNC(=O)[C@@H](NC(=O)OCc1ccccc1)C(C)C` (Cbz-VGLA-OMe), the outcome in [4] was Active. The Ratio IC50 in assay [1] is > 125. Also, the IC50 in [2] was 0.08 µM; in [3] it was > 10 µM.
Consider `COC(=O)[C@H](CC(C)C)NC(=O)CNC(=O)[C@@H](NC(=O)OCc1ccccc1)C(C)C` (Cbz-Val-Gly-Leu-OMe), for which the half-maximal inhibitory concentration (IC50) in assay [2] is 56 µM; in assay [3], > 10 µM.
As for `O=C(O)CNC(=O)CNC(=O)OCc1ccccc1` (Cbz-Gly-Gly-OH), in assay [3], the 50% inhibitory concentration (IC50) was > 10 µM.
In the case of `COC(=O)[C@H](CC(C)C)NC(=O)[C@H](Cc1ccccc1)NC(=O)CNC(=O)CNC(=O)OCc1ccccc1` (Cbz-GGFL-OMe), the 50% inhibitory concentration (IC50) in assay [2] was 20 µM; in [3], > 10 µM.
Take `CC(C)C[C@H](NC(=O)CNC(=O)[C@@H](NC(=O)OCc1ccccc1)C(C)C)C(=O)N[C@@H](C)C(=O)O` (Cbz-VGLA-OH): the Ratio IC50 in assay [1] amounted to 6. In addition, the figures for the IC50 in assay [2] and in assay [3] were 0.05 µM and 0.3 µM, respectively.
`COC(=O)CNC(=O)CNC(=O)OCc1ccccc1` (Cbz-Gly-Gly-OMe): the Ratio IC50 in assay [1] was > 10. The IC50 is 1 µM in [2] and > 10 µM in [3].
Consider `COc1ccc2c(c1)c(CC(=O)O)c(C)n2C(=O)c1ccc(Cl)cc1`, for which, in assay [5], the result was Active. In addition, in assay [6], the Activity was 2.7 ng/mL.
As for `CC(C)C[C@H](NC(=O)[C@H](C)NC(=O)[C@@H](NC(=O)CNC(=O)OCc1ccccc1)C(C)C)C(=O)O` (Cbz-GVAL-OH), the Ratio IC50 in assay [1] was determined as 10. For the same compound, the results for the IC50 in [2] and in [3] were 0.3 µM and 3 µM, respectively.
As for `COC(=O)[C@H](CC(C)C)NC(=O)CNC(=O)[C@@H](N)C(C)C` (H-Val-Gly-Leu-OMe), the half-inhibitory concentration (IC50) was 10 µM in assay [2] and > 10 µM in assay [3].
Take `CC(C)C[C@H](NC(=O)CNC(=O)[C@@H](NC(=O)OCc1ccccc1)C(C)C)C(=O)O` (Cbz-Val-Gly-Leu-OH): the 50% inhibitory concentration (IC50) in assay [2] was 28 µM; in assay [3], > 10 µM.
Turning to `COC(=O)[C@H](CC(C)C)NC(=O)[C@@H](NC(=O)[C@H](C)NC(=O)CNC(=O)OCc1ccccc1)C(C)C` (Cbz-GAVL-OMe), the IC50 in assay [2] is 22 µM; in assay [3], > 10 µM.
Consider `O=C(O)Cc1ccccc1Nc1c(Cl)cccc1Cl`, for which the result in assay [7] and in assay [8] was Active. For the same compound, the outcome in assay [9] was inactive.
As for `COC(=O)CNC(=O)[C@@H](NC(=O)OCc1ccccc1)C(C)C` (Cbz-Val-Gly-OMe), the IC50 in assay [2] is 75 µM; in assay [3], > 10 µM.
`COC(=O)[C@H](CC(C)C)NC(=O)[C@H](C)NC(=O)[C@@H](NC(=O)CNC(=O)OCc1ccccc1)C(C)C` (Cbz-GVAL-OMe): the IC50 is 19 µM in [2] and > 10 µM in [3].
For `CC(C)[C@H](NC(=O)[C@H](C)NC(=O)CNC(=O)OCc1ccccc1)C(=O)O` (Cbz-Gly-Ala-Val-OH), the Ratio IC50 in assay [1] is > 3. The results for the IC50 in [2] and in assay [3] were 3 µM and > 10 µM, respectively.
In the same order, the values of `COC(=O)[C@@H](NC(=O)[C@H](C)NC(=O)CN)C(C)C` (H-Gly-Ala-Val-OMe) are > 1, 10 µM and > 10 µM.
On the same counts, the results for `CC(C)[C@H](NC(=O)[C@H](C)NC(=O)CN)C(=O)O` (H-Gly-Ala-Val-OH) are 45, 0.2 µM and 9 µM.
In the case of `CC(C)[C@H](NC(=O)OCc1ccccc1)C(=O)NCC(=O)O` (Cbz-Val-Gly-OH), the IC50 in assay [2] is 55 µM; in [3] it was > 10 µM.
As for `CC(C)C[C@H](NC(=O)[C@H](Cc1ccccc1)NC(=O)CNC(=O)CN)C(=O)O` (H-GGFL-OH), in assay [1], the Ratio IC50 is > 25. In addition, the figures for the half-maximal inhibitory concentration (IC50) in [2] and in assay [3] were 0.4 µM and > 10 µM, respectively.
